Laboratory results published in ChEMBL document CHEMBL2021821, “N-phosphonocarbonylpyrrolidine derivatives of guanine: a new class of bi-substrate inhibitors of human purine nucleoside phosphorylase” (J Med Chem, 2012).

How the values were obtained:
[1] = target: T1, Purine nucleoside phosphorylase (Homo sapiens, UniProt P00491); assay: Competitive inhibition of PNP in human PBMC using MSEG as substrate by Dixon-plot analysis
T1 sequence (P00491 whole entry): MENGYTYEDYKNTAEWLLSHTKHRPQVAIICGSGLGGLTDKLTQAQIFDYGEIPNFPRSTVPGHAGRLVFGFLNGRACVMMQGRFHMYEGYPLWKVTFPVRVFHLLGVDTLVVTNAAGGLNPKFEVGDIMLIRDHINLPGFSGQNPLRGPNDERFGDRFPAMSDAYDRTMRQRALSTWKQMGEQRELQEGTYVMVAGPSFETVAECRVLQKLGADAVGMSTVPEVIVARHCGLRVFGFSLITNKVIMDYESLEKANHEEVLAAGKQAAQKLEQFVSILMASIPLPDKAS

[2] = target: T1, Purine nucleoside phosphorylase; assay: Competitive inhibition of human recombinant PNP using MSEG as substrate by Dixon-plot analysis
Outline: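 Human recombinant PNP. Assay mix was 50 mM Tris pH 7.5 with MESG at 40 or 80, constant 500 phosphate and inhibitor 0–500 nM. Enzyme addition started phosphorolysis, read at 360 nm for 5–7 min from initial rates. Ki was taken from Dixon plots (1/v vs [I]) over three independent measurements.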

[3] = target: T1, Purine nucleoside phosphorylase; assay: Competitive inhibition of PNP in human Jurkat cells using MSEG as substrate by Dixon-plot analysis; assay type: cell-based
[4] = target: T1, Purine nucleoside phosphorylase; assay: Competitive inhibition of PNP in human K562 cells using MSEG as substrate by Dixon-plot analysis; assay type: cell-based
[5] = target: T1, Purine nucleoside phosphorylase; assay: Competitive inhibition of PNP in human DoHH2 cells using MSEG as substrate by Dixon-plot analysis; assay type: cell-based
[6] = target: T1, Purine nucleoside phosphorylase; assay: Competitive inhibition of PNP in human MINO cells using MSEG as substrate by Dixon-plot analysis; assay type: cell-based
[7] = target: T1, Purine nucleoside phosphorylase; assay: Competitive inhibition of PNP in human MC116 cells using MSEG as substrate by Dixon-plot analysis; assay type: cell-based
[8] = target: T1, Purine nucleoside phosphorylase; assay: Competitive inhibition of PNP in human SU-DHL-1 cells using MSEG as substrate by Dixon-plot analysis; assay type: cell-based
[9] = target: T1, Purine nucleoside phosphorylase; assay: Competitive inhibition of PNP in human RPMI8226 cells using MSEG as substrate by Dixon-plot analysis; assay type: cell-based, RPMI-8226
[10] = target: T1, Purine nucleoside phosphorylase; assay: Competitive inhibition of PNP in human OPM2 cells using MSEG as substrate by Dixon-plot analysis; assay type: cell-based, OPM-2
[11] = target: T1, Purine nucleoside phosphorylase; assay: Competitive inhibition of PNP in human HBL2 cells using MSEG as substrate by Dixon-plot analysis; assay type: cell-based
[12] = target: T1, Purine nucleoside phosphorylase; assay: Competitive inhibition of PNP in human HBL2 tumor cells using MSEG as substrate by Dixon-plot analysis; assay type: cell-based
[13] = target: T1, Purine nucleoside phosphorylase; assay: Competitive inhibition of PNP in human CML cells obtained from patients using MSEG as substrate by Dixon-plot analysis; assay type: cell-based
[14] = target: T1, Purine nucleoside phosphorylase; assay: Competitive inhibition of PNP in human AML cells obtained from patients using MSEG as substrate by Dixon-plot analysis; assay type: cell-based
[15] = target: T1, Purine nucleoside phosphorylase; assay: Inhibition of human recombinant PNP using MSEG as substrate preincubated with inhibitor within 10 to 20 mins measured after 5 mins by HPLC analysis
Outline: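 Recombinant human PNP (0.002 units) preincubated with inhibitor (0–250 nM) in 50 mM Tris pH 7.5 at 20 C for 0, 10 or 20 min. Then phosphate (final 500 µM) and MESG (final 20 µM) added; incubated 2 and 5 min at 25 C, aliquots quenched with HCl. MESG phosphorolysis measured by HPLC; activity expressed relative to no-inhibitor assays.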

Compound | Ki [1] | Ki [2] | Ki [3] | Ki [4] | Ki [5] | Ki [6] | Ki [7] | Ki [8] | Ki [9] | Ki [10] | Ki [11] | Ki [12] | Ki [13] | Ki [14] | IC50 [15]
Nc1nc2c(ncn2[C@H]2CCN(C(=O)P(=O)(O)O)C2)c(=O)[nH]1 | 20 nM | 25 nM | 16 nM | 60 nM | 50 nM | 30 nM | 50 nM | 38 nM | 50 nM | 78 nM | 98 nM | 100 nM | 77 nM | 60 nM | 
Nc1nc2c(ncn2[C@@H]2CN(C(=O)P(=O)(O)O)C[C@@H]2O)c(=O)[nH]1 | 10 nM | 7 nM | 10 nM | 10 nM | 6 nM | 10 nM | 11 nM | 11 nM | 20 nM | 16 nM | 16 nM | 24 nM | 14 nM | 12 nM | 10 nM
